Reference: ChEMBL document CHEMBL4665845, “CRISPR-Cas9 Genome-Wide Knockout Screen Identifies Mechanism of Selective Activity of Dehydrofalcarinol in Mesenchymal Stem-like Triple-Negative Breast Cancer Cells” (2020)
Calls of active or inactive are those of the source. The rule behind the calls is not given here.

Experiments:
[1] = tested on: MDA-MB-231; experiment: Growth inhibition of human MDA-MB-231 cells after 48 hrs by SRB assay; format: functional; details: for CC50: read-out: LC50 (the source's name)
Summary of the method: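 Cells were exposed to compound for 48 h, and growth was read by sulforhodamine B staining. TGI (total growth inhibition concentration, μM) was taken from concentration–response curves, n = 3, means ± SEM. MDA-MB-231 cells were grown in IMEM with 10% FBS at 37 °C in 5% CO2.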

[2] = tested on: BT-549; experiment: Growth inhibition of human BT-549 cells after 48 hrs by SRB assay; format: functional; details: for CC50: read-out: LC50 (the source's name)
[3] = organism: Homo sapiens; experiment: Selectivity index, ratio of TGI for growth inhibitor of human BT-549 to TGI for growth inhibitor of human MDA-MB-231; format: functional
[4] = tested on: MDA-MB-231; experiment: Cytotoxicity against human MDA-MB-231 cells harboring CRISPR/Cas9 assessed as reduction in cell viability at 300 nM by SRB assay; format: functional, cell-based
[5] = tested on: SK-ES1; experiment: Antiproliferative activity against human SK-ES1 cells assessed as reduction in cell viability after 48 hrs by SRB assay; format: functional, cell-based
[6] = tested on: MDA-MB-231; experiment: Induction of cell cycle arret in human MDA-MB-231 cells assessed as G2/M phase accumulation at LC50 concentration after 18 hrs by Krishan's staining based cell analyzer method; format: functional
Summary of the method: (§1)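 MDA-MB-231 cells were treated at the LC50 concentration for 18 h, and cell cycle distribution was then assessed.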

[7] = tested on: MDA-MB-453; experiment: Cytotoxicity against human MDA-MB-453 cells assessed as reduction in cell viability at 0.03 to 3 uM after 48 hrs in presence of GW9662 by SRB assay; format: functional, cell-based; details: dose microM 0.03-3, time 48.0 hrs
[8] = tested on: TC-32; experiment: Antiproliferative activity against human TC-32 cells assessed as reduction in cell viability after 48 hrs by SRB assay; format: functional, cell-based
[9] = tested on: A673; experiment: Antiproliferative activity against human A673 cells assessed as reduction in cell viability after 48 hrs by SRB assay; format: functional, cell-based
[10] = tested on: MDA-MB-231; experiment: Cytotoxicity against human MDA-MB-231 cells assessed as reduction in cell viability at 0.03 to 3 uM after 48 hrs in presence of GW9662 by SRB assay; format: functional, cell-based; details: dose microM 0.03-3, time 48.0 hrs
[11] = biological target: Mitogen-activated protein kinase; ERK1/ERK2 (Homo sapiens) (UniProt P27361+P28482); experiment: Inhibition of phosphorylation of Erk1/2 in human MDA-MB-231 cells at 300 nM preincubated for 6 hrs followed FBS-stimulation and measured after 0.25 to 2 hrs by immunoblotting analysis; format: cell-based; details: time hrs <=8
Sequence of Mitogen-activated protein kinase; ERK1/ERK2 (Homo sapiens) (P27361 whole entry, looked up): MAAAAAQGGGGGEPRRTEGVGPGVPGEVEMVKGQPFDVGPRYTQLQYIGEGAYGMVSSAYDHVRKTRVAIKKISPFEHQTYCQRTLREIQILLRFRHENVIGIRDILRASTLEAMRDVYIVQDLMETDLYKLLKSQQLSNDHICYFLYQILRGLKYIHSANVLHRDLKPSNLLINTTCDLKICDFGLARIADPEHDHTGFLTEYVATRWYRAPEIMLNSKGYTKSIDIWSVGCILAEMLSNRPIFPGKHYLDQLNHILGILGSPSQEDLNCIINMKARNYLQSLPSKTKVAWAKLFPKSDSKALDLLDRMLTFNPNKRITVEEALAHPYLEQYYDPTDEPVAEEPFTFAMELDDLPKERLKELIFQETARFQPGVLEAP
Sequence of Mitogen-activated protein kinase; ERK1/ERK2 (Homo sapiens) (P28482 whole entry, looked up): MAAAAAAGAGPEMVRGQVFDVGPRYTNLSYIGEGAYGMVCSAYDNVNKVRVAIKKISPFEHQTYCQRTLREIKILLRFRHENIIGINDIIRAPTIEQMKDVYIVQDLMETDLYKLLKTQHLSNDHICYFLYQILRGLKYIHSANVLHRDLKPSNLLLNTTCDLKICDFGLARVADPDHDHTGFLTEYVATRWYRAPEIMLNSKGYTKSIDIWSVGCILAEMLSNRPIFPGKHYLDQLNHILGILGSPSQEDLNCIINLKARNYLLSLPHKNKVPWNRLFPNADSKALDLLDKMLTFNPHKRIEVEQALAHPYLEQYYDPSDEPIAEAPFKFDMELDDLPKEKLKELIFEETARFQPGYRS

[12] = tested on: MDA-MB-231; experiment: Induction of cell cycle arret in human MDA-MB-231 cells assessed as S phase accumulation at LC50 concentration after 18 hrs by Krishan's staining based cell analyzer method; format: functional; summary of the method: as §1
[13] = tested on: MDA-MB-231; experiment: Effect on Akt regulation in human MDA-MB-231 cells at 300 nM preincubated for 6 hrs followed FBS-stimulation and measured after 0.25 to 2 hrs by immunoblotting analysis; format: functional, cell-based; details: time hrs <=8
[14] = tested on: MDA-MB-231; experiment: Cytotoxicity against HSD17B11 siRNA knock-out human MDA-MB-231 cells assessed as reduction in cell viability at 300 nM incubated for 48 hrs by SRB assay; format: functional, cell-based
Summary of the method: (§2)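 MDA-MB-231 cells were reverse-transfected with HSD17B11 siRNA (12.5 nM final, 0.025% RNAiMAX, antibiotic-free medium) or mock for 48 h. Cells were then replated, allowed to attach for 4–6 h, and treated for 48 h. Read-out was SRB viability and TGI, n = 3. Knockdown vs mock was compared by paired two-tailed t-test.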

[15] = tested on: MDA-MB-231; experiment: Effect on P70S6K regulation in human MDA-MB-231 cells at 300 nM preincubated for 6 hrs followed FBS-stimulation and measured after 0.25 to 2 hrs by immunoblotting analysis; format: functional, cell-based; details: time hrs <=8
[16] = Ratio of TGI for cytotoxicity against HSD17B11 siRNA knock-out human MDA-MB-231 cells to TGI for cytotoxicity against human MDA-MB-231 cells; format: functional; summary of the method: as §2
[17] = biological target: Ribosomal protein S6 kinase beta-1 (Homo sapiens) (UniProt P23443); experiment: Inhibition of phosphorylation of P70S6K at T389 residue in human MDA-MB-231 cells at 300 nM preincubated for 6 hrs followed FBS-stimulation and measured after 0.25 to 2 hrs by immunoblotting analysis; format: cell-based; details: time hrs <=8
Sequence of Ribosomal protein S6 kinase beta-1 (Homo sapiens) (P23443 whole entry, looked up): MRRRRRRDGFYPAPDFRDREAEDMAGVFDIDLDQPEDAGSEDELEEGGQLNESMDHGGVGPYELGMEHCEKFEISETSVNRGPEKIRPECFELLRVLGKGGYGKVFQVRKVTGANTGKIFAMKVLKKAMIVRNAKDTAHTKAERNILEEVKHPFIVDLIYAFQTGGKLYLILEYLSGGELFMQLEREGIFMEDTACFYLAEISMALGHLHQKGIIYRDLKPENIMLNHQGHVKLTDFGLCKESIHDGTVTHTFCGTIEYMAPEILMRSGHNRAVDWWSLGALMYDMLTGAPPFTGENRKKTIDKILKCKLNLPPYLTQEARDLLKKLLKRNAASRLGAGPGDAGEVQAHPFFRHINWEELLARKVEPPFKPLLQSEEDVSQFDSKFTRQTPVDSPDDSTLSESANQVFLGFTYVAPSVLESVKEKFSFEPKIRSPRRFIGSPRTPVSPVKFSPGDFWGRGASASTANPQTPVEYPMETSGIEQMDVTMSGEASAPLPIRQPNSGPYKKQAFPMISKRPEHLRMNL

[18] = biological target: Serine/threonine-protein kinase AKT (Homo sapiens) (UniProt P31751+Q9Y243+P31749); experiment: Inhibition of phosphorylation of Akt at S473 residue in human MDA-MB-231 cells at 300 nM preincubated for 6 hrs followed FBS-stimulation and measured after 0.25 to 2 hrs by immunoblotting analysis; format: cell-based; details: time hrs <=8
Sequence of Serine/threonine-protein kinase AKT (Homo sapiens) (P31749 whole entry, looked up): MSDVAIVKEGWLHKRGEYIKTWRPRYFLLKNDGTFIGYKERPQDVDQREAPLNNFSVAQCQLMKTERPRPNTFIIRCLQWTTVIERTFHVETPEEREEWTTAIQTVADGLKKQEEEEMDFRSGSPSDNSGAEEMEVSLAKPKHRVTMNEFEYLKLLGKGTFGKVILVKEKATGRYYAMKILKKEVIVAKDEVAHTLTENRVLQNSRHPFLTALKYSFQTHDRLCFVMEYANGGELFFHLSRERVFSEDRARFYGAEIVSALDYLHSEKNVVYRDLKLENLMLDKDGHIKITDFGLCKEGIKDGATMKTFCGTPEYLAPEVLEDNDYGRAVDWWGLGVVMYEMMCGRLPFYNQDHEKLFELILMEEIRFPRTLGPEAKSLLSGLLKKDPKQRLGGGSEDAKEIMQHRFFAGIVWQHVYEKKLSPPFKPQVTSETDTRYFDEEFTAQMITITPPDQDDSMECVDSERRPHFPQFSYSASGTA
Sequence of Serine/threonine-protein kinase AKT (Homo sapiens) (P31751 whole entry, looked up): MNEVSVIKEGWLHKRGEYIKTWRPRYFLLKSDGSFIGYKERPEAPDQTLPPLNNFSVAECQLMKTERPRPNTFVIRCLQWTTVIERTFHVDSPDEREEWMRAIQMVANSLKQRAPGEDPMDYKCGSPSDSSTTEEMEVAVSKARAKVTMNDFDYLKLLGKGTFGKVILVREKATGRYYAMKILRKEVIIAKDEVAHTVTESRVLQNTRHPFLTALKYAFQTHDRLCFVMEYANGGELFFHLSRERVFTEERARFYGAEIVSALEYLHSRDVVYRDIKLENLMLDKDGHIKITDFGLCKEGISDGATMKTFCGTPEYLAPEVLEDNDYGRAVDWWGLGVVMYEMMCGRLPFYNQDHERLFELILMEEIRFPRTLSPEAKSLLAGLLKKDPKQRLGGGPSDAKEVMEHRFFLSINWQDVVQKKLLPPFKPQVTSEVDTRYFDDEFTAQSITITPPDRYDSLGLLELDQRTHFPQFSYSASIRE
Sequence of Serine/threonine-protein kinase AKT (Homo sapiens) (Q9Y243 whole entry, looked up): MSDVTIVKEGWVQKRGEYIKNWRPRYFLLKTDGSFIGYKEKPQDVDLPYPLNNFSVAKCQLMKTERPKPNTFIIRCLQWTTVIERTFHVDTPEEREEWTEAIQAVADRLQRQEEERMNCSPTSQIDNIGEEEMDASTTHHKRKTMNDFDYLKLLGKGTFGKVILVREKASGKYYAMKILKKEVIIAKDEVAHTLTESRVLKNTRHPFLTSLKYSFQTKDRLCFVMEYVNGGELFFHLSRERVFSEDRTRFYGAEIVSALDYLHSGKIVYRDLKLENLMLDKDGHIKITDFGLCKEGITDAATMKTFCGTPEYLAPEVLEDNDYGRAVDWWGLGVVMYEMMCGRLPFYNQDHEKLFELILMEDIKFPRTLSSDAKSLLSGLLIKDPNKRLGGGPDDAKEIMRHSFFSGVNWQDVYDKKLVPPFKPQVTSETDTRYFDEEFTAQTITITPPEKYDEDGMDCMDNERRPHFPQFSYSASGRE

[19] = tested on: MDA-MB-231; experiment: Induction of cell cycle arret in human MDA-MB-231 cells assessed as G1 phase accumulation at LC50 concentration after 18 hrs by Krishan's staining based cell analyzer method; format: functional; summary of the method: as §1
[20] = tested on: BT-549; experiment: Cytotoxicity against human BT-549 cells over expressing HSD17B11 assessed as reduction in cell viability at 1 to 10 uM by SRB assay; format: functional, cell-based; details: dose microM 1-10
Summary of the method: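 BT-549 cells were transfected with a plasmid expressing HSD17B11-GFP from a constitutive CMV promoter, with mock-transfected cells as control. Overexpression was confirmed by immunoblot, and sensitivity was measured by SRB assay.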

[21] = tested on: MDA-MB-231; experiment: Effect on Erk1/2 regulation in human MDA-MB-231 cells at 300 nM preincubated for 6 hrs followed FBS-stimulation and measured after 0.25 to 2 hrs by immunoblotting analysis; format: functional, cell-based; details: time hrs <=8
[22] = tested on: MDA-MB-231; experiment: Cytotoxicity against CRISPR/Cas9-mediated HSD17B11 knock-out human MDA-MB-231 cells at 1 uM incubated for 2 weeks; format: functional, cell-based
Summary of the method: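 Doxycycline-inducible Cas9 MDA-MB-231 cells were transduced with the pooled Brunello sgRNA lentiviral library (0.005 μg/mL polybrene, 5 h), then selected in 1 μg/mL puromycin for 72 h. Cas9 was induced with 50 ng/mL doxycycline for 48 h. Cells were treated with 1 μM for 14 days, refreshing medium and compound every 3–4 days, and recovered 2 days before sgRNA sequencing. Enrichment was compared with input and vehicle.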

[23] = tested on: RD; experiment: Antiproliferative activity against human RDES cells assessed as reduction in cell viability after 48 hrs by SRB assay; format: functional, cell-based
[24] = tested on: MDA-MB-157; experiment: Growth inhibition of human MDA-MB-157 cells after 48 hrs by SRB assay; format: functional; details: for CC50: read-out: LC50 (the source's name)
[25] = organism: Homo sapiens; experiment: Selectivity index, ratio of LC50 for growth inhibitor of human BT-549 to LC50 for growth inhibitor of human MDA-MB-231; format: functional
Summary of the method: (§3)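 Selectivity index is the LC50 of the named TNBC line divided by the LC50 in MDA-MB-231 cells.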

[26] = organism: Homo sapiens; experiment: Selectivity index, ratio of LC50 for growth inhibitor of human MDA-MB-468 to LC50 for growth inhibitor of human MDA-MB-231; format: functional; summary of the method: as §3
[27] = organism: Homo sapiens; experiment: Selectivity index, ratio of LC50 for growth inhibitor of human MDA-MB-453 to LC50 for growth inhibitor of human MDA-MB-231; format: functional; summary of the method: as §3
[28] = organism: Homo sapiens; experiment: Selectivity index, ratio of LC50 for growth inhibitor of human MDA-MB-157 to LC50 for growth inhibitor of human MDA-MB-231; format: functional; summary of the method: as §3
[29] = tested on: MDA-MB-453; experiment: Growth inhibition of human MDA-MB-453 cells after 48 hrs by SRB assay; format: functional; details: for CC50: read-out: LC50 (the source's name)
[30] = tested on: HCC1806; experiment: Growth inhibition of human HCC1806 cells after 48 hrs by SRB assay; format: functional; details: for CC50: read-out: LC50 (the source's name)
[31] = tested on: MDA-MB-468; experiment: Growth inhibition of human MDA-MB-468 cells after 48 hrs by SRB assay; format: functional; details: for CC50: read-out: LC50 (the source's name)
[32] = organism: Homo sapiens; experiment: Selectivity index, ratio of LC50 for growth inhibitor of human […] to LC50 for growth inhibitor of human MDA-MB-231; format: functional; summary of the method: as §3
[33] = tested on: MDA-MB-231; experiment: Cytotoxicity against human MDA-MB-231 cells assessed as reduction in cell viability at 0.03 to 3 uM after 48 hrs by SRB assay; format: functional, cell-based; details: dose microM 0.03-3, time 48.0 hrs
[34] = tested on: MDA-MB-453; experiment: Cytotoxicity against human MDA-MB-453 cells assessed as reduction in cell viability at 0.03 to 3 uM after 48 hrs by SRB assay; format: functional, cell-based; details: dose microM 0.03-3, time 48.0 hrs

C=CCCCCC/C=C\CC#CC#CC(O)CC (stereo not given)
TGI [1]: 3300 nM | TGI [2]: 7 µM | Selectivity Index [3]: 2.1

C=C[C@@H](O)C#CC#CC/C=C\CCCCCCC
TGI [1]: 6000 nM | TGI [2]: 9 µM | Selectivity Index [3]: 1.5

C=CCCCCCC(O)/C=C/C#CC#C[C@@H](O)C=C (single isomer, unassigned) [DENDROARBOREOL B]
TGI [1]: 160 nM | TGI [2]: 1.1 µM | Selectivity Index [3]: 6.9

C=CCCC/C=C\[C@H](O)C#CC#C[C@H](O)C=C
TGI [1]: 12000 nM | TGI [2]: 29 µM | Selectivity Index [3]: 2.4

C=CCCC/C=C\CC#CC#CC(O)C=C (mixture of isomers)
TGI [1]: 490 nM | TGI [2]: 2.4 µM | Selectivity Index [3]: 4.9

C=CCCCCCC(O)/C=C/C#CC#CC(O)CC (mixture of isomers)
TGI [1]: 4300 nM | TGI [2]: > 5 µM

C=CCCCCC/C=C\CC#CC#CC(O)C=C (mixture of isomers)
Activity [4]: Active | Activity [5]: Active | Activity [6]: inactive | Activity [7]: Active | Activity [8]: Active | Activity [9]: Active | Activity [10]: Active | inhibition [11]: inactive | Activity [12]: inactive | Activity [13]: inactive | Activity [14]: inactive | Activity [15]: inactive | Ratio [16]: 1.7 | inhibition [17]: inactive | inhibition [18]: inactive | Activity [19]: inactive | Activity [20]: inactive | Activity [21]: inactive | Activity [22]: inactive | Activity [23]: Active

C=CCCCC/C=C\CC#CC#C[C@@H](O)C=C
GI50 [1]: 74 nM | TGI [1]: 120 nM | CC50 [1]: 210 nM | GI50 [24]: 190 nM | TGI [24]: 300 nM | CC50 [24]: 510 nM | RatioLC50 [25]: 9 | RatioLC50 [26]: 26 | RatioLC50 [27]: 47 | GI50 [2]: 390 nM | TGI [2]: 0.85 µM | CC50 [2]: 1900 nM | RatioLC50 [28]: 2.4 | GI50 [29]: 1700 nM | TGI [29]: 5.1 µM | CC50 [29]: 9.8 µM | GI50 [30]: 390 nM | TGI [30]: 880 nM | CC50 [30]: 1900 nM | GI50 [31]: 1300 nM | TGI [31]: 3100 nM | CC50 [31]: 5.4 µM | Selectivity Index [3]: 4.7 | RatioLC50 [32]: 9

C=CCCCCC(O)/C=C/C#CC#CC(O)CC (mixture of isomers)
TGI [1]: 4800 nM | TGI [2]: > 10 µM

C=CCCCCC(O)/C=C/C#CC#C[C@@H](O)C=C (mixture of isomers)
TGI [1]: 360 nM | TGI [2]: 4.2 µM | Selectivity Index [3]: 12

CN(CCOc1ccc(CC2SC(=O)NC2=O)cc1)c1ccccn1 (stereo not given)
Activity [33]: inactive | Activity [34]: inactive

O=C(Nc1ccccc1)c1cc([N+](=O)[O-])ccc1Cl
Activity [33]: inactive | Activity [34]: inactive

C=CCCCCC/C=C\CC#CC#C[C@@H](O)C=C
GI50 [1]: 51 nM | TGI [1]: 89 nM | CC50 [1]: 170 nM | GI50 [24]: 59 nM | TGI [24]: 130 nM | CC50 [24]: 290 nM | RatioLC50 [25]: 5.3 | RatioLC50 [26]: 26 | RatioLC50 [27]: > 29 | GI50 [2]: 220 nM | TGI [2]: 0.42 µM | CC50 [2]: 900 nM | RatioLC50 [28]: 1.7 | GI50 [29]: 2800 nM | TGI [29]: > 5 µM | CC50 [29]: > 5 µM | GI50 [30]: 300 nM | TGI [30]: 540 nM | CC50 [30]: 1200 nM | GI50 [31]: 850 nM | TGI [31]: 2000 nM | CC50 [31]: 4.4 µM | Selectivity Index [3]: 7.3 | RatioLC50 [32]: 7.1

C=CCCC/C=C\C(C#CC#C[C@H](O)C=C)OC(C)=O (stereo not given in full)
TGI [1]: 2500 nM | TGI [2]: 2 µM | Selectivity Index [3]: 0.8

C=C[C@@H](O)C#CC#C[C@@H](O)/C=C\CCCCCCC [FALCARINDIOL]
TGI [1]: 6000 nM | TGI [2]: 9 µM | Selectivity Index [3]: 1.5
